Screening results deposited in PubChem by several laboratories.
Only some compounds are listed: those with a hit (about 4.9% of all), similar ones and a draw of the others.
STAT3 inh-1 – IL-6 driven STAT3 reporter inhibitors, primary screen, U3A cells, luciferase, luminescence, MLSCN library | hit rate 0.89% among 190,000 | IL-6 STAT3-luciferase reporter; host cell line lacks STAT1 | inhibition, % at 5.5 µM;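 active = inhibition above the mean inhibition across all screened compounds plus 3 SD, cut at about 44% in these data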
NF-kB expr up – activators of NF-kB expression in neurons, primary screen, cell-based, HTS. hit rate 1.6% among 190,000. fold change at 12.5 µM. AID 1239, 2008. human neuronal cells, NF-kB reporter expression; active compounds read high; in the data active = fold change above about 3.3
APP 5'UTR act – activators of APP 5'UTR luciferase reporter, primary screen, SH-SY5Y cells; SH-SY5Y APP 5'UTR luciferase reporter, luminescence; zero percent = DMSO vehicle wells; activation, % at 2 µM; hit rate 1% among 190,000;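 active = activation above a set limit, based on mean plus 3 SD of controls, cut at about 140% in these data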
STAT1 blocker – STAT1 signaling inhibitors, primary screen, cell-based, HTS, luciferase reporter; NIH 3T3 STAT1-luciferase reporter, IFN-gamma, luminescence; inhibition, % at 5.5 µM; hit rate 0.35% among 200,000; AID 920, 2007;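 active = inhibition above a set limit, the mean inhibition across all tested compounds plus 3 SD, cut at about 34% in these data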
STAT1 activator – STAT1 signaling activators, primary screen, cell-based, HTS, luciferase reporter; hit rate 2.6% among 200,000; NIH 3T3 STAT1-luciferase reporter, IFN-gamma, luminescence; 100% = IFN-gamma alone, no compound; activation (% of control), % at 5.5 µM; AID 932, 2007;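 active = activation above the screen-wide mean activation plus 3 SD, cut at about 130% in these data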
STAT3 activator – IL-6 driven STAT3 reporter potentiators, primary screen, U3A cells, luciferase, luminescence, MLSCN library. IL-6 STAT3-luciferase reporter; 100% = signal with IL-6 EC80 alone. activation (% of control), % at 5.6 µM. hit rate 0.91% among 190,000;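 active = activation above the screen-wide mean of compound activation plus 3 SD, cut at about 130% in these data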
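Material: STAT3-luciferase reporter U3A cells. Controls: IL-6-treated wells, 100% activation. Read-out: % activation versus median of IL-6-stimulated wells. Probe or stimulus: IL-6 stimulus at 33 ng/mL final. Timing: compound 1 h, then IL-6 6 h at 37 °C. Signal: reporter luminescence signal.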
STAT3 inh-2 – STAT3 reporter inhibitors, retest of hits, confirmation, U3A cells, luciferase, luminescence | shares compounds with STAT3 inh-1 | IL-6 STAT3 luciferase reporter; cell line lacks STAT1 | inhibition, % at 5.7 µM | hit rate 45% among 1,200 | AID 1265, 2008;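 active = inhibition above the hit cutoff computed for the primary STAT3 screen, cut at about 44% in these data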
NFkB inh STAT3ct – NF-kB reporter inhibitors in human cells, confirmation, counter-screen for STAT3 inhibitor project, cell-based, HEK293T, luciferase, TNF-alpha stimulus. inhibition, % at 5.7 µM. TNF-alpha induced. hit rate 36% among 1,200. AID 1308, 2008. shares compounds with STAT3 inh-1;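 active = inhibition above the mean of solvent-only control wells plus 3 SD, cutoff set per campaign, cut at about 13% in these data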
STAT1 inh STAT3c – STAT1 reporter inhibitors, IFN-gamma induced, confirmation, counter-screen for STAT3 inhibitor project, cell-based, NIH 3T3, luciferase luminescence. NIH 3T3 STAT1-luciferase reporter. shares compounds with STAT3 inh-1. AID 1317, 2008. inhibition, % at 5.7 µM. hit rate 27% among 1,200;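 active = inhibition above the mean plus 3 SD of solvent-only control wells, limit set per screening run, cut at about 16% in these data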
Numbers stand for hits; . = inactive; / = no result shown.

SMILES	STAT3 inh-1	NF-kB expr up	APP 5'UTR act	STAT1 blocker	STAT1 activator	STAT3 activator	STAT3 inh-2	NFkB inh STAT3ct	STAT1 inh STAT3c
Cc1ccc(O)c(NC(=O)c2ccco2)c1	.	.	.	.	.	.	/	/	/
COC(=O)c1ccc(NC(=O)c2ccc(N(C)S(C)(=O)=O)cc2)cc1	52	.	.	.	.	.	.	.	.
Cc1ccc(C(=O)Nc2cccnc2N2CCN(C)CC2)cc1	.	.	.	.	.	.	/	/	/
O=C(Nc1ccc(-c2nc3ccccc3s2)cc1)C1=COCCO1	54	.	.	.	.	.	77	60	31
Cc1cc(C(=O)OCC(=O)Nc2cccc(S(=O)(=O)N(C)C)c2)c2ccccc2n1	47.4	.	.	.	.	.	.	.	.
CCC(CCC(=O)Nc1ccc(S(N)(=O)=O)cc1)C(=O)O (centres undefined)	.	.	.	.	.	.	/	/	/
FC(F)(F)c1cnc(-c2cnc(-c3ccccn3)nc2)c(Cl)c1	48	.	.	.	.	.	.	.	.
c1ccc2oc(C3=NNC(=NC4CC4)SC3)cc2c1	57	.	/	.	.	.	.	.	.
O=C(c1cccs1)c1ccc(-c2cccs2)s1	61	5.3	158	.	.	.	.	.	.
CCn1cc([N+](=O)[O-])c(C(=O)Nc2nc(-c3ccc(C)c(C)c3)c(C)s2)n1	45	.	.	.	.	.	.	.	.
CCOC(=O)N1CCC(NC(=O)C2CCCN(Cc3nc(-c4cccc(Cl)c4)oc3C)C2)CC1 (centres undefined)	54	.	.	.	.	.	.	13	24
CCCc1nnc(SCC(=O)N2CCCCC2C)n1CCOC (centres undefined)	.	.	.	.	.	.	/	/	/
Cc1sc2ncnc(N3CCN(CCOc4ccc(Cl)cc4)CC3)c2c1C	76.3	.	.	.	.	.	76.9	24.7	19.6
Clc1ccccc1-c1nc(N/N=C/c2cccnc2)c2ccccc2n1	.	.	.	.	.	.	/	/	/
CC(C)c1ccc(NC(=O)C2CCCCC2C(=O)O)cc1 (centres undefined)	50	.	.	.	.	.	.	.	.
c1ccc2sc(N3CCCN(Cc4nc(-c5cnccn5)no4)CC3)nc2c1	.	.	.	.	.	.	/	/	/
CN(C)c1nc(NC(C)(C)C)nc(SCC(=O)Nc2ccccc2)n1	.	.	.	.	.	.	/	/	/
Cc1cc(/C=C2\Cc3ccccc3C2=O)c(C)n1-c1ccccc1	71	.	.	.	.	.	.	.	.
COCCNS(=O)(=O)c1cc(OC)ccc1OC	.	.	.	.	.	.	/	/	/
c1ccc(CCNc2ncnc3ccccc23)cc1	90	.	.	.	.	.	83	23	.
COc1ccc2nc3c(cc2c1)c(NC(=O)c1cccs1)nn3CC(C)C	59	.	.	.	.	.	54	.	.
Brc1ccc(-c2cn3nc4c(nc3n2)CCCC4)cc1	77	.	186	.	.	.	.	.	.
COc1ccc(CN2CCNC(=O)C2CC(=O)N2CCCCO2)c(OC)c1 (centres undefined)	.	.	.	.	.	.	/	/	/
CC(C)Oc1ccccc1C1CC(=O)Nc2cc3c(cc21)OCO3 (centres undefined)	.	.	.	.	.	.	/	/	/
Cc1nc(-c2coc3cc(C)c(N=O)c(O)c3/c2=N\N)cs1	.	.	.	.	.	.	/	/	/
